Data published in ChEMBL document CHEMBL2440012, “Design, synthesis and anticonvulsant properties of new N-Mannich bases derived from 3-phenylpyrrolidine-2,5-diones” (Bioorg Med Chem, 2013).
Active and inactive are the calls of the source. The rule behind the calls is not given here.

Columns and labels:
Mus musculus [1] = test: Neurotoxicity in albino CF1 mouse assessed as minimum motor impairment at 300 mg/kg, ip measured after 4 hrs by rotorod test; format: toxicity, organism-based; set-up: dose 300 mg/kg, route intraperitoneal; conditions: in vivo
Procedure, shortened: (§1)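 Male CF-1 mice given ip suspension in 0.5% methylcellulose/water at 30, 100 and 300 mg/kg; MES, scPTZ (pentylenetetrazole 85 mg/kg sc, CD97 dose for clonic seizures ≥5 s) and rotarod (inability to hold balance 1 min in each of three trials) assessed at 0.5 and 4 h; value is minimum dose active in half or more animals.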

Mus musculus [2] = test: Neurotoxicity in ip dosed albino CF1 mouse assessed as minimum motor impairment in half or more animals measured after 0.5 hrs by rotorod test; format: toxicity, organism-based; conditions: in vivo; procedure, shortened: as §1
Mus musculus [3] = test: Anticonvulsant activity in albino CF1 mouse assessed as protection against subcutaneous pentylenetetrazole-induced convulsion at 300 mg/kg, ip measured after 4 hrs; format: functional, organism-based; set-up: dose 300 mg/kg; procedure, shortened: as §1
Mus musculus [4] = test: Anticonvulsant activity in albino CF1 mouse assessed as protection against subcutaneous pentylenetetrazole-induced convulsion at 300 mg/kg, ip measured after 0.5 hrs; format: functional, organism-based; set-up: dose 300 mg/kg; procedure, shortened: as §1
Mus musculus [5] = test: Anticonvulsant activity in ip dosed albino CF1 mouse assessed as protection against maximal electroshock-induced seizures in half or more animals measured after 4 hrs; format: functional; conditions: read-out: MED; procedure, shortened: as §1
Mus musculus [6] = test: Anticonvulsant activity in albino CF1 mouse assessed as protection against maximal electroshock-induced seizures at 300 mg/kg, ip measured after 0.5 hr; format: functional, organism-based; set-up: dose 300 mg/kg; procedure, shortened: as §1
Rattus norvegicus [7] = test: Anticonvulsant activity in albino Sprague-Dawley rat assessed as protection against maximal electroshock-induced seizures at 30 mg/kg, po measured after 4 hrs; format: functional
Procedure, shortened: (§2)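 Male Sprague-Dawley rats, four per group, dosed p.o. at 30 mg/kg in 0.5% methylcellulose/water suspension; MES test at 0.25, 0.5, 1, 2 and 4 h, motor impairment examined in parallel; number of rats out of four protected.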

Rattus norvegicus [8] = test: Anticonvulsant activity in albino Sprague-Dawley rat assessed as protection against maximal electroshock-induced seizures at 30 mg/kg, po measured after 2 hrs; format: functional; procedure, shortened: as §2
Rattus norvegicus [9] = test: Anticonvulsant activity in albino Sprague-Dawley rat assessed as protection against maximal electroshock-induced seizures at 30 mg/kg, po measured after 1 hr; format: functional; procedure, shortened: as §2
Rattus norvegicus [10] = test: Anticonvulsant activity in albino Sprague-Dawley rat assessed as protection against maximal electroshock-induced seizures at 30 mg/kg, po measured after 0.5 hr; format: functional; procedure, shortened: as §2
Rattus norvegicus [11] = test: Anticonvulsant activity in albino Sprague-Dawley rat assessed as protection against maximal electroshock-induced seizures at 30 mg/kg, po measured after 0.25 hr; format: functional; procedure, shortened: as §2
Mus musculus [12] = test: Neurotoxicity in albino CF1 mouse assessed as minimum motor impairment at 300 mg/kg, ip measured after 0.5 hr by rotorod test; format: toxicity, organism-based; set-up: dose 300 mg/kg, route intraperitoneal; conditions: in vivo; procedure, shortened: as §1
Mus musculus [13] = test: Anticonvulsant activity in albino CF1 mouse assessed as protection against maximal electroshock-induced seizures at 300 mg/kg, ip measured after 4 hrs; format: functional, organism-based; set-up: dose 300 mg/kg; procedure, shortened: as §1
Mus musculus [14] = test: Anticonvulsant activity in ip dosed albino CF1 mouse assessed as protection against maximal electroshock-induced seizures in half or more animals measured after 0.5 hr; format: functional; conditions: read-out: MED; procedure, shortened: as §1
Mus musculus [15] = test: Neurotoxicity in ip dosed albino CF1 mouse assessed as minimum motor impairment in half or more animals measured after 4 hrs by rotorod test; format: toxicity, organism-based; conditions: in vivo; procedure, shortened: as §1

Structure (SMILES)	Activity (Mus musculus [1])	MED (Mus musculus [2]) [mg/kg]	Activity (Mus musculus [3])	Activity (Mus musculus [4])	minimal effective dose (Mus musculus [5]) [mg/kg]	Activity (Mus musculus [6])	Activity (Rattus norvegicus [7])	Activity (Rattus norvegicus [8])	Activity (Rattus norvegicus [9])	Activity (Rattus norvegicus [10])	Activity (Rattus norvegicus [11])	Activity (Mus musculus [12])	Activity (Mus musculus [13])	minimal effective dose (Mus musculus [14]) [mg/kg]	MED (Mus musculus [15]) [mg/kg]
O=C1CC(c2cccc(Cl)c2)C(=O)N1CN1CCN(c2ccccc2F)CC1 (racemic)	Non-toxic	300	inactive	inactive	100	inactive									
O=C1CC(c2cccc(Cl)c2)C(=O)N1CN1CCN(c2ncccn2)CC1 (racemic)	Non-toxic		inactive	inactive	100	inactive	inactive	inactive	inactive	inactive	inactive	Non-toxic			
O=C1CC(c2cccc(Cl)c2)C(=O)N1CN1CCN(c2cccc(Cl)c2)CC1 (racemic)	Non-toxic		inactive	inactive		inactive						Non-toxic	inactive		
O=C1CC(c2cccc(Cl)c2)C(=O)N1CN1CCN(c2ccc(Cl)cc2)CC1 (racemic)	Non-toxic		inactive	inactive	100							Non-toxic		300	
O=C1CC(c2ccccc2)C(=O)N1CN1CCN(C2CCCCC2)CC1 (racemic)	Non-toxic		inactive	inactive		inactive						Non-toxic	inactive		
O=C1CC(c2ccc(Cl)cc2)C(=O)N1CN1CCN(c2ncccn2)CC1 (racemic)	Non-toxic	300	inactive	inactive		inactive							inactive		
O=C1CC(c2ccc(Cl)cc2)C(=O)N1CN1CCOCC1 (racemic)	Non-toxic		inactive	inactive	300							Non-toxic		100	
O=C1CC(c2ccccc2Cl)C(=O)N1CN1CCN(c2cccc(C(F)(F)F)c2)CC1 (racemic)	Non-toxic		inactive	inactive	100	inactive						Non-toxic			
O=C1CC(c2ccccc2Cl)C(=O)N1CN1CCN(c2ccccc2Cl)CC1 (racemic)	Non-toxic		inactive	inactive		inactive						Non-toxic	inactive		
O=C1CC(c2cccc(Cl)c2)C(=O)N1CN1CCN(c2cccc(C(F)(F)F)c2)CC1 (racemic)		300	inactive	inactive	100									100	300
O=C1CC(c2ccccc2Cl)C(=O)N1CN1CCN(c2cccc(Cl)c2)CC1 (racemic)		100	inactive	inactive	100	inactive									300
O=C1CC(c2ccccc2Cl)C(=O)N1CN1CCN(c2ccc(Cl)cc2)CC1 (racemic)	Non-toxic		inactive	inactive	300	inactive						Non-toxic			
O=C1CC(c2ccc(Cl)cc2)C(=O)N1CN1CCN(c2cccc(Cl)c2)CC1 (racemic)		300	inactive	inactive	100	inactive									300
